The subject of series [1] is Rattus norvegicus. As to the kind of experiment: Antiarthritic activity in Lewis rat assessed as collagen oligomeric matrix protein level in serum at 1 mg/kg, po qd administered for 10 days (Rbv = 0.17 +/- 0.02 U/l). Format: functional. Put shortly: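 Collagen-induced arthritis in male Lewis rats (5–6 per group). Groups received vehicle, dexamethasone 1 mg/kg, test item 50 mg/kg once daily, or 25 mg/kg twice daily for 10 days. Body weight, arthritic score and paw volume were monitored, and serum COMP was measured at the end.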

Series [2] has as its target Mitogen-activated protein kinase 14 (Homo sapiens, UniProt Q16539). The experiment in a line: Inhibition of p38alpha MAPK (unknown origin) at 1 uM relative to control.
The test system of series [3] is Liver. As to the kind of experiment: Drug level in human liver microsomes treated with CBS-3595 at 10 to 100 uM. The class given is ADME, microsome. A digest of the protocol:
(§1)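 Test compound incubated at 10, 30 and 100 μM with liver microsomes from rat, Cynomolgus monkey or human, and metabolites monitored.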
On the technique in general: Microsomes from liver hold many membrane-bound enzymes, among them those of drug oxidation.

Series [4] relates to Liver. As to the kind of experiment: Drug level in rat liver microsomes treated with CBS-3595 at 10 to 100 uM. The class given is ADME, microsome. Put shortly: as §1
Series [5] is described as follows: Drug level in cynomolgus monkey liver microsomes treated with CBS-3595 at 10 to 100 uM. Format: ADME, Macaca fascicularis, microsome. A digest of the protocol:
as §1

Series [6] relates to Rattus norvegicus. The experiment in a line: In vivo inhibition of P38 MAPKalpha in Lewis rat assessed as decrease in LPS-stimulated TNFalpha level in serum at 10 mg/kg, po pretreated for 1 hr followed by LPS addition measured after 1.5 hrs post dose relative to control. The class given is functional. Put shortly: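 Lewis rats, n = 8/group: females dosed orally at 10 mg/kg at −1, −3 or −5 h relative to LPS challenge, plus one male group dosed at −1 h. Male and female vehicle controls were given at −1 h. Serum TNFα was measured after LPS and compared with vehicle.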

The species entered for another series is Homo sapiens. The experiment in a line: Inhibition of PDE4 in human U937 cells assessed as [3H]cAMP hydrolysis at 10 uM relative to control. Format: cell-based.
Series [7] can be described thus: Fraction unbound in human plasma. Format: ADME, cell-free. Put shortly: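 Plasma protein binding measured in human, Sprague–Dawley rat and Cynomolgus monkey plasma at 1, 10 and 30 μM compound. Reported as unbound fraction (%).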

SMILES strings stand for the structures.

Sequence of Mitogen-activated protein kinase 14 (Q16539 whole entry): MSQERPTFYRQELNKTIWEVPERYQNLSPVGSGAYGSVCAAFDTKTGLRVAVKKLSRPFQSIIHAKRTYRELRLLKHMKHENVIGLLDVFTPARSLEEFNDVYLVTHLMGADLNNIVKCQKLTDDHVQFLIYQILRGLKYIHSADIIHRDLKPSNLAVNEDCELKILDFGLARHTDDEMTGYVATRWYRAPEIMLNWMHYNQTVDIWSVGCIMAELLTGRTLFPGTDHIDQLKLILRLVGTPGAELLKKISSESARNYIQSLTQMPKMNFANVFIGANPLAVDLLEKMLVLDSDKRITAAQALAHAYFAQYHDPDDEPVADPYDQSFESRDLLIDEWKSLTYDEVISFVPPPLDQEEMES

Consider `C[C@@H]1C[C@H]2[C@@H]3CCC4=CC(=O)C=C[C@]4(C)[C@@]3(F)[C@@H](O)C[C@]2(C)[C@@]1(O)C(=O)CO` [DEXAMETHASONE], for which, in the series with Rattus norvegicus [1], the Activity is recorded as 0.03 U/L.

As for `CC(=O)Nc1cc(-c2c(-c3ccc(F)cc3)nc([S@+](C)[O-])n2C)ccn1`, the inhibition in series [2] stood at 11%.

Take `CC(=O)Nc1cc(-c2c(-c3ccc(F)cc3)nc(S(C)(=O)=O)n2C)ccn1`: the Drug metabolism entry (in the series with Liver [3]; with Liver [4]; in series [5]) was “Metabolite_Detected” in each case. Regarding `Cn1c(S(C)(=O)=O)nc(-c2ccc(F)cc2)c1-c1ccnc(N)c1`, the Drug metabolism result (with Liver [3]; in the series with Liver [4]; in series [5]) was “Metabolite_Detected” in each case. With `CS(=O)(=O)c1nc(-c2ccc(F)cc2)c(-c2ccnc(NC3CCOCC3)c2)[nH]1`, in the series with Rattus norvegicus [6], the inhibition in vivo at 10 mg/kg turned out to be 21%. For the same compound, the inhibition in the series filed under Homo sapiens is 36%. The compound `O=C(Nc1c(Cl)c[n+]([O-])cc1Cl)c1ccc(OC(F)F)c(OCC2CC2)c1` registered a fraction unbound in series [7] of 0.04.

In general, inhibition refers to the share of the control response that was lost under treatment. Usually inhibition in vivo stands for the percentage by which the read-out fell short of the control. The fraction unbound is free concentration divided by total concentration.

(Values after ChEMBL document CHEMBL4028848, “Discovery of N-{4-[5-(4-Fluorophenyl)-3-methyl-2-methylsulfanyl-3H-imidazol-4-yl]-pyridin-2-yl}-acetamide (CBS-3595), a Dual p38α MAPK/PDE-4 Inhibitor with Activity against TNFα-Related Diseases” (J Med Chem, 2017).)
